The source of these data is publication PMC10839871 (Heliyon, 2024).

The conditions of assay [1]: ref 27 (Djouahri et al., 2015); cited from earlier work.
Assay [2] deals with Porcine pancreatic elastase (Sus scrofa, UniProt P00772). Briefly: Anti-elastase activity. The class given is biochemical. The gist of the method: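 Porcine pancreatic elastase stock at 3.33 mg/mL in sterile water. Test sample (3–0.046 mg/mL), Tris–HCl buffer (pH 8) and enzyme pre-incubated 15 min. N-succinyl-Ala-Ala-Ala-p-nitroanilide substrate (1.6 mM solution) added, then 20 min at 37 °C. A400 read immediately. Inhibition % from blank-corrected sample versus buffer+enzyme absorbance. EGCG positive control. Run in triplicate, mean ± SD.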

Assay [3] is described as follows: DPPH free radical scavenging assay. (In general: The DPPH test is a chemical assay of radical scavenging.)
A short description of assay [4]: Ferric reducing antioxidant power.
The subject of a further assay is Pseudomonas aeruginosa. Briefly: MIC / bacterial growth, broth microdilution. The following applies: standard antibiotic. The class given is cell-based. In short, it runs like this:
(§1)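 Ampicillin (10 to 0.078125 mg/mL) as reference in Mueller–Hinton broth microdilution. Wells inoculated with fresh overnight suspension adjusted to OD600 0.6; uninoculated and drug-free growth controls included. Incubated 18 h at 37 °C, aerobic, shaking at 150 rpm. Growth checked visually and spectrophotometrically. MIC taken as lowest concentration preventing visible growth. Triplicate.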
Background: Broth dilution looks for growth in wells or tubes with falling amounts of substance.

A further assay deals with Staphylococcus aureus. In words: MIC / bacterial growth, broth microdilution. The class given is cell-based. The following applies: standard antibiotic. In short, it runs like this:
as §1

The subject of a further assay is Enterococcus faecalis. Briefly: MIC / bacterial growth, broth microdilution. The class given is cell-based. The conditions noted are these: standard antibiotic. The gist of the method: as §1

Read-outs that look alike come from different tables or passages of the source.

Chain of Porcine pancreatic elastase (P00772 27-266): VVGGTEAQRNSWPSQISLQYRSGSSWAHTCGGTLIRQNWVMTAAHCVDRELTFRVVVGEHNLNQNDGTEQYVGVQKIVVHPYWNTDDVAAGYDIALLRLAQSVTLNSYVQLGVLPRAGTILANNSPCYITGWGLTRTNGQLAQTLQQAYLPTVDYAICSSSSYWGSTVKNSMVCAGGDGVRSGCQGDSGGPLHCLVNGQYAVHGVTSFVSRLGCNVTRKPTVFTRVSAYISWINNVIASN

Turning to `O=C1O[C@H]([C@@H](O)CO)C(O)=C1O` [Ascorbic acid], the “ABTS IC50” value in “ABTS assay” amounted to 21.7 ± 0.29 µg/mL.

On to `COc1ccc(O)c(C(C)(C)C)c1` [BHA], for which, in assay [1], the “DPPH IC50” value is 24.73 ± 0.11 µg/mL.

Regarding `Cc1cc(C(C)(C)C)c(O)c(C(C)(C)C)c1` [BHT], the “DPPH IC50” value in assay [1] is 33.89 ± 0.16 µg/mL.

As for `O=C(O[C@@H]1Cc2c(O)cc(O)cc2O[C@@H]1c1cc(O)c(O)c(O)c1)c1cc(O)c(O)c(O)c1` [EGCG, epigallocatechin gallate], the “Elastase IC50” value in assay [2] was found to be 92.00 ± 3.1 µg/mL.

Regarding `O=c1c(O)c(-c2ccc(O)c(O)c2)oc2cc(O)cc(O)c12` [Quercetin], the “DPPH IC50” value in assay [3] is 5.36 ± 0.25 µg/mL. For the same molecule, the FRAP in assay [4] was 16.60 ± 0.64 mM of FeSO4/g Extract.

In the case of `CC1(C)S[C@@H]2[C@H](NC(=O)[C@H](N)c3ccccc3)C(=O)N2[C@H]1C(=O)O` [ampicillin], the “Concentration that completely inhibited the bacterial growth” value in the assay on Pseudomonas aeruginosa, in the assay with Staphylococcus aureus and in the assay with Enterococcus faecalis was 0.3125 mg/mL throughout.
